From PubChem BioAssay
S100A4 inh HTS = S100A4-myosin IIA interaction inhibition; P26447; S100A4/TAMRA-MyoIIA peptide fluorescence polarization; inhibition, % at 10.7 µM; 0.14% of 360,000 active; AID 652163;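 active = mean inhibition of at least 70% across replicates, with every replicate also reaching that level; inconclusive = mean inhibition reaches 70% but some replicates fall short; inactive = mean inhibition below 70%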
Target sequence (P26447 whole entry, looked up): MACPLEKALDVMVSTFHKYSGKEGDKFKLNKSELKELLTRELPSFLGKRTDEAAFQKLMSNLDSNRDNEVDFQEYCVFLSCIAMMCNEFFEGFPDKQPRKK
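Test system – S100A4 monomer (human) · Compound – single-point compound testing · Schedule – 5 min incubation before reading · Probe or stimulus – TAMRA-labelled myosin IIA heavy-chain peptide probe, 5 nM · Benchmarks – neutral control DMSO, positive control TFP · Medium – Calcium-containing HEPES buffer, pH 7.2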
AF4-AF9 inh = MLL-AF4/AF9 protein interaction inhibition. P42568. AlphaScreen, biotin-AF4 peptide binding to FLAG-AF9. 0.47% of 350,000 active. inhibition, % at 10 µM. AID 651704;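 active = every replicate reaching a set inhibition limit, whatever the replicate mean, cut at about 25% in these data; inconclusive = mean inhibition reaches that limit but some replicates miss it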;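 note: 0% = plate neutral control median and 100% = total signal loss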
DENV2 CPE = DENV2-induced cell death inhibition. DENV2-infected cells, cytopathic effect rescue, plate reader. CPE inhibition, % at 9.99 µM. 1.7% of 350,000 active. AID 651640; in the data active = CPE inhibition above about 20%, passing the limit was not always enough; inconclusive = no clear call, values can overlap the other calls; tested in BHK-21 cells;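 note: 0% = median of neutral control wells and 100% = median of positive control wells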
SIRT5 block = inhibitors of human sirtuin-5 desuccinylase; Q9NXA8; Purified SirT5, succinyl-peptide AMC, trypsin-coupled fluorescence; inhibition, % at 15 µM; 1.1% of 330,000 active; AID 652115; in the data active = inhibition above about 15%; inconclusive = no clear call, values can overlap the other calls
Target sequence (Q9NXA8 whole entry, looked up): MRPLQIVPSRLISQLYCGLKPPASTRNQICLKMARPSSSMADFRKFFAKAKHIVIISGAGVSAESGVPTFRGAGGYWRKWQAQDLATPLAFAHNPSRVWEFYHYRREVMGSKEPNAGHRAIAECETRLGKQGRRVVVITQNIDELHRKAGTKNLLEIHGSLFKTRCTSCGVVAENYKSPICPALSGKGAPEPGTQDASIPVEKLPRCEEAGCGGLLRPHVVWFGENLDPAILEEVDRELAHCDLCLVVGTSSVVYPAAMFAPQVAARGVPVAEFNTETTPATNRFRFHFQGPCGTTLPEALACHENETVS
CaV13 FRET inh = Disruptors of the CACNA1D IQ motif to Ca2+-dependent inactivation inhibitor domain association, primary screening, Förster resonance energy transfer in intact living …; HEK cells, CFP/YFP FRET ICDI-IQ, plate reader, 10 min; percent FRET-ratio fall versus neutral wells; inhibition, % at 12.3 µM; 0.098% of 340,000 active; AID 743397;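 active = mean replicate inhibition of at least 30% and at least 1% of replicates passing that level; inconclusive = only one of the two criteria is met; inactive = neither criterion is met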;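 note: 0% = median of the neutral control wells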
* hit, by the source's call; ? = inconclusive; / = no result shown; ! = a repeat was not active. In the library only some 2.7% were active in any assay of this set; here they are far more common.

SMILES	S100A4 inh HTS	AF4-AF9 inh	DENV2 CPE	SIRT5 block	CaV13 FRET inh
COc1cccc(OC)c1OCCOc1ccc(C(=O)c2ccccc2)cc1	4	1	0	17*	-16
Cn1c(=O)n(C)c2cc(N3CCOCC3)c(NC(=O)c3ccc(F)cc3)cc21	4	-10	42*	-1	-7
CO[C@H]1CN(C)C(=O)c2ccc(NC(=O)Nc3ccccc3)cc2OC[C@H](C)NC[C@@H]1C	-42	-3	32*	-2	/
C/C=C/c1ccc2c(c1)O[C@@H](CN(C)CC1CCCC1)[C@H](C)CN([C@@H](C)CO)S2(=O)=O	-30	6	5	18*	/
COc1ccc(CNC(=O)C[C@H]2C=C[C@@H](NC(=O)c3ccc4c(c3)OCO4)[C@H](CO)O2)cc1	1	-1	?	0	/
C[C@@H]1CCCCO[C@@H](CN(C)Cc2ccc(C(F)(F)F)cc2)[C@H](C)CN([C@@H](C)CO)C(=O)c2cc(NS(=O)(=O)c3ccc(F)cc3)ccc2O1	-25	1	-2	19*	/
C[C@@H]1CN([C@@H](C)CO)S(=O)(=O)c2ccc(-c3ccncc3)cc2O[C@@H]1CN(C)C(=O)CC1CC1	-3	-3	-1	-2	/
CO[C@H]1CN(C)C(=O)c2ccc(NC(=O)C3CC3)cc2OC[C@H](C)NC[C@@H]1C	-1	-11	1	-2	/
Cc1noc(C)c1S(=O)(=O)N(C)C[C@H]1OCCCC[C@H](C)Oc2ccc(NC(=O)NC(C)C)cc2C(=O)N([C@H](C)CO)C[C@@H]1C	-8	-3	102*	-4	/
O=C(O)CCCN1C(=O)/C(=C/C=C/c2ccco2)SC1=S	-26	1	8	32*	-7
Cc1ccc(S(=O)(=O)N(c2nc(NC(C)C)nc(NC(C)C)n2)n2cnnc2)cc1	-2	5	24*	-1	-5
C[C@@H]1CCCCO[C@@H](CN(C)Cc2ccc(C(=O)O)cc2)[C@@H](C)CN([C@H](C)CO)C(=O)c2cc(NC(=O)C3CCCCC3)ccc2O1	11	1	?	-1	/
COc1ccc(S(=O)(=O)NCC(=O)NCc2cc(=O)n(C)c(=O)n2C)cc1	2	2	57*	8	-5
C[C@H]1CN([C@@H](C)CO)C(=O)c2cc(NS(=O)(=O)c3ccc(F)cc3)ccc2O[C@@H]1CN(C)C(=O)Nc1ccccc1	6	0	6	-2	/
CN(C)CCCN(C(=O)CCc1ccccc1)c1nc2ccc(Br)cc2s1	5	26*	9	4	-6
COc1ccc(NC(=O)N(C)C[C@H]2Oc3ccc(NC(=O)CCCCCC(=O)Nc4ccccc4N)cc3CC(=O)N([C@H](C)CO)C[C@@H]2C)cc1	9	3	-3	/	/
CC1(NCc2ccc(Cl)cc2)COP(=O)(NCc2ccccc2)OC1 (configuration not stated)	0	2	-1	16*	-12
CCCNC(=O)c1ccc2nc(-c3ccccc3)c(-c3ccccc3)nc2c1	10	/	/	-6	-2
COc1ccc(CCNC(=O)[C@H](CCSC)NC(=O)N2CCn3c2nc2ccccc23)cc1OC	-3	0	-5	-4	-14
O=C(C[C@@H]1CC[C@@H]2[C@H](COC[C@@H](O)CN2Cc2ccccc2)O1)N[C@H]1CCN(Cc2ccccc2)C1	-4	3	-3	-5	/
CCC(=O)N1CC2(C1)[C@@H](c1ccc(-c3cccc(F)c3)cc1)[C@@H](CO)N2CC1CC1	0	3	20*	-1	/
C[C@@H]1CN([C@@H](C)CO)C(=O)c2cc(C#CCN(C)C)cnc2O[C@@H]1CN(C)C(=O)c1ccc2c(c1)OCO2	2	-4	-1	-3	/
C[C@@H]1CN([C@@H](C)CO)C(=O)c2c(c3ccccc3n2C)-c2ccccc2CO[C@H]1CN(C)Cc1ccc(-c2ccccc2)cc1	4	1	-3	4	/
CC(C)(Sc1ccc(CCN(CCCCC2CCCCC2)C(=O)NC2CCCCC2)cc1)C(=O)O	0	-7	2	26*	-5
COc1ccccc1C(CNC(=O)c1cccc(S(=O)(=O)N2CCCc3ccccc32)c1)N(C)C (configuration not stated)	0	5	-1	-8	-6
SMILES	S100A4 inh HTS	AF4-AF9 inh	DENV2 CPE	SIRT5 block	CaV13 FRET inh
COc1ccc(NC(=O)N(C)C[C@@H]2Oc3ccc(NC(=O)c4ccncc4)cc3CC(=O)N([C@@H](C)CO)C[C@H]2C)cc1	-13	/	15	0	/
C/C(=N\NC(=O)c1ccncc1)c1cccc(NC(=O)c2ccc(C(C)(C)C)cc2)c1	1	2	-7	2	/
Cc1noc(C)c1S(=O)(=O)Nc1ccc2c(c1)C(=O)N([C@H](C)CO)C[C@H](C)[C@H](CN(C)C(=O)Nc1ccccc1)OCCCC[C@@H](C)O2	1	0	89*	5	/
C[C@H]1CN([C@@H](C)CO)C(=O)c2cc(-c3ccc(F)cc3)cnc2O[C@@H]1CN(C)CC1CCCC1	-59	-7	4	-2	/
CCC(=O)N1[C@@H](C#N)[C@@H](c2ccccc2-c2ccccc2)[C@@H]1CO	33	-2	4	-1	/
C[C@@H]1CN([C@H](C)CO)S(=O)(=O)c2ccc(C#Cc3ccccc3F)cc2O[C@@H]1CN(C)C(=O)Cc1ccccc1	-7	-5	2	20*!	-5
Cc1ccc([C@@H]2[C@@H]3C(=O)N(C)C(=O)[C@@H]3[C@]3(C)C(=O)N(Cc4ccc(-c5ccccc5)cc4)CC(=O)N23)o1	-3	-37	92*	/	-12
COc1cccc(NC(=O)N(C)C[C@@H]2Oc3cc(C#Cc4ccc(F)cc4)ccc3S(=O)(=O)N([C@H](C)CO)C[C@H]2C)c1	-27	-14	3	14	/
CO[C@H]1CN(C)C(=O)c2ccc(NS(C)(=O)=O)cc2OC[C@H](C)N(C)C[C@@H]1C	9	-3	-6	-4	/
O=S(=O)(Nc1ccc(-c2nc3cccnc3s2)cc1)c1cccs1	-3	6	-3	-26	-3
C[C@H]1CN([C@@H](C)CO)C(=O)c2cc(N(C)C)ccc2O[C@@H]1CN(C)Cc1ccc(-c2ccccc2)cc1	-3	40*	18	0	/
C[C@@H]1CN([C@H](C)CO)S(=O)(=O)c2ccc(-c3cccnc3)cc2O[C@@H]1CN(C)Cc1ccncc1	-3	4	?	-1	/
CCN1C[C@@H]2[C@@H]3C(=O)N(Cc4ccccc4)C(=O)[C@@H]3[C@](Cc3ccccc3)(C1=O)N2C(=O)c1ccc(C)cc1	-3	4	7	17*	-11
CC1CCN(C2=C(NS(=O)(=O)c3ccc(Cl)cc3)C(=O)c3ccccc3C2=O)CC1	14	14	7	0	-5
Cc1noc(C)c1S(=O)(=O)Nc1ccc2c(c1)C(=O)N([C@H](C)CO)C[C@H](C)[C@@H](CN(C)Cc1ccc(C(=O)O)cc1)OCCCC[C@H](C)O2	-1	-8	-3	0	/
Cc1noc(C)c1NC(=O)N(C)C[C@H]1Oc2c(NC(=O)CCCCCC(=O)Nc3ccccc3N)cccc2C(=O)N([C@@H](C)CO)C[C@H]1C	76*	3	10	3	/
